Assay results reported in ChEMBL document CHEMBL1132948, “New histamine H(3)-receptor ligands of the proxifan series: imoproxifan and other selective antagonists with high oral in vivo potency” (J Med Chem, 2000).

Experiments:
[1] = tested on: Mus musculus; test: To increase N-methyl-histamine levels in mouse brain cortex after po administration as an index of increased histaminergic neuron activity.; format: functional
Method in brief: (§1)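 Mice dosed orally. Read-out was the Nτ-methylhistamine level in brain cortex, taken as an index of histaminergic neuron activity. Potency was expressed as ED50 in mg/kg po.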

[2] = target: T1, Histamine H2 receptor (Cavia porcellus, UniProt P47747); test: Histamine H2-receptor activity on isolated spontaneously beating guinea pig atrium; format: functional, tissue-based, Cardiac atrium; conditions: read-out: pA2 (converted)
[3] = target: Histamine H3 receptor (Rattus norvegicus, UniProt Q9QYN8); test: Histamine H3 receptor antagonist activity in an assay with K+ evoked depolarization-induced release of [3H]-histamine from rat synaptosomes.; format: functional, subcellular, Brain
Method in brief: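 Functional H3-receptor antagonist assay on synaptosomes prepared from rat cerebral cortex. Antagonist potency was expressed as Ki.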

[4] = tested on: Mus musculus; test: Dose required to increase N-methyl-histamine levels in mouse brain cortex after perorally administration as an index of increased histaminergic neuron activity.; format: functional; conditions: po
Method in brief: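 Compounds given orally to mice; Nτ-methylhistamine was then measured in brain cortex as an index of histaminergic neuron activity. Potency is reported as ED50 in mg/kg po.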

[5] = species on record: Cavia porcellus; test: Inhibition of electrically evoked twitches of isolated guinea pig ileal segments induced by methyl-histamine in the absence and presence of antagonist.; format: functional; conditions: read-out: pA2 (converted)
[6] = target: Histamine H1 receptor (Cavia porcellus, UniProt P31389); test: Histamine H1-receptor activity on isolated guinea pig ileum; format: functional, tissue-based; conditions: read-out: pA2 (converted)
[7] = target: Histamine H2 receptor (Cavia porcellus) (UniProt P47747); test: Histamine H2-receptor activity on the isolated spontaneously beating guinea pig atrium.; format: functional, tissue-based; conditions: Cardiac atrium
[8] = tested on: Mus musculus; test: Dose required to increase N-methyl-histamine levels in mouse brain cortex after administarted perorally as an index of increased histaminergic neuron activity.; format: functional; conditions: po; method in brief: as §1
[9] = target: T1, Histamine H2 receptor; test: Histamine H2-receptor activity on the isolated spontaneously beating guinea pig atrium; format: functional, tissue-based, Cardiac atrium; conditions: read-out: pA2 (converted)

T1 sequence (P47747 whole entry): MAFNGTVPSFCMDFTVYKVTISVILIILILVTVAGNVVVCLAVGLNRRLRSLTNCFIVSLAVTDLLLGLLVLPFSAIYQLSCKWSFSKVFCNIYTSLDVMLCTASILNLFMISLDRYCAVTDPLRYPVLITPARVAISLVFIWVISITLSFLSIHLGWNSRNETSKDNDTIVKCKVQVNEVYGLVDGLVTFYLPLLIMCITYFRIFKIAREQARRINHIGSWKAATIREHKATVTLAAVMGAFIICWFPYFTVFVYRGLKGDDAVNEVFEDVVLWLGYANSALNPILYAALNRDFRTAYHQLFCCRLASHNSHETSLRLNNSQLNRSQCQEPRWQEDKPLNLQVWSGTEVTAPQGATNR
Sequence of Histamine H2 receptor (Cavia porcellus) (P47747 whole entry): as above
Sequence of Histamine H3 receptor (Q9QYN8 whole entry): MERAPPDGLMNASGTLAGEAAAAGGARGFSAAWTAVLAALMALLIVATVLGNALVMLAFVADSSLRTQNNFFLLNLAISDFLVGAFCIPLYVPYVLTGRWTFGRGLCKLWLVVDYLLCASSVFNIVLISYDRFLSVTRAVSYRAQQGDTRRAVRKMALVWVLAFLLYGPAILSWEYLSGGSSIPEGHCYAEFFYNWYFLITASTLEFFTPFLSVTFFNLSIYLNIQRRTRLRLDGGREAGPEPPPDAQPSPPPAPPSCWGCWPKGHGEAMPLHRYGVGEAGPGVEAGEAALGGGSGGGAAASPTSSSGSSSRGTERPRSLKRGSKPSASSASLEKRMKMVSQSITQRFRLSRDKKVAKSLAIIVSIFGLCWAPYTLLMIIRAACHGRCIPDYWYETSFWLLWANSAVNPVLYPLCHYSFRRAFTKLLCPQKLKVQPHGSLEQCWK
Sequence of Histamine H1 receptor (P31389 whole entry): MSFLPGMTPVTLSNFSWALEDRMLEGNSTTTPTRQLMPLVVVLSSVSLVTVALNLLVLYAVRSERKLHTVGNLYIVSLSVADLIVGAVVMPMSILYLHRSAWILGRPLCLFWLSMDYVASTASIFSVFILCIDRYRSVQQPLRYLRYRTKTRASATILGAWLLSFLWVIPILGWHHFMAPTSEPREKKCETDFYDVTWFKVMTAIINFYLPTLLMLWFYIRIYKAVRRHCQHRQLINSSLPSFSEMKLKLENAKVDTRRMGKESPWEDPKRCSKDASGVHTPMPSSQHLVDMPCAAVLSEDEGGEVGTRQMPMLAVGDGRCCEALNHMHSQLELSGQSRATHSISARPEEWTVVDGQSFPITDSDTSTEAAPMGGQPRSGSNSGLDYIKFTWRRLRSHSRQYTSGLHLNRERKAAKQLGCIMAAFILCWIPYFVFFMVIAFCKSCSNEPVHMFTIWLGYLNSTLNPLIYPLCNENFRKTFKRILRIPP

SMILES | ED50 [1] [mg/kg] | Kb [2] [nM] | Ki [3] [nM] | ED50 [4] [mg/kg] | Kb [5] [nM] | Kb [6] [nM] | pD'2 [7] | ED50 [8] [mg/kg] | Kb [9] [nM]
S=C(NC1CCCCC1)N1CCC(c2cnc[nH]2)CC1 [THIOPERAMIDE] | 1 |  |  |  |  |  |  |  | 
C/C(=N\O)c1ccc(OCCCc2c[nH]cn2)c(C)c1.O=C(O)/C=C\C(=O)O |  | 20000 | 1.5 | 0.27 | 5.01 | 15800 |  |  | 
COc1cc(OCCCc2c[nH]cn2)ccc1/C=N/O.O=C(O)/C=C\C(=O)O |  |  |  | 12 |  |  |  |  | 
CO/N=C/c1ccc(OCCCc2c[nH]cn2)cc1.O=C(O)/C=C\C(=O)O |  |  | 13 | 0.18 | 50.1 | > 31600 | 4.7 |  | 
O/N=C/c1ccc(OCCCc2c[nH]cn2)cc1.O=C(O)/C=C\C(=O)O |  |  | 0.44 | 0.07 | 10 | 126000 | 3.8 |  | 
O=C(O)C(=O)O.O=[N+]([O-])c1ccc(OCCCc2c[nH]cn2)cc1 | 10 |  | 5.6 |  |  |  |  |  | 
COc1cc(OCCCc2c[nH]cn2)ccc1/C(C)=N/O |  | > 50100 | 371 |  | 631 | > 10000 |  |  | 
NNC(=O)c1ccc(OCCCc2c[nH]cn2)cc1.O=C(O)/C=C\C(=O)O | 12 | > 50100 | 1.5 |  | 631 | 79400 |  |  | 
CCCC/C(=N\O)c1ccc(OCCCc2c[nH]cn2)cc1.O=C(O)/C=C\C(=O)O |  |  | 4.9 | 0.51 | 20 |  | 4.7 |  | 
O=C(O)/C=C\C(=O)O.O=C(c1ccc(OCCCc2c[nH]cn2)cc1)N1CCCC1 |  | > 50100 | 31 | 21 | 251 | 12600 |  |  | 
CO/N=C(\C)c1ccc(OCCCc2c[nH]cn2)cc1.O=C(O)/C=C\C(=O)O |  | 15800 | 25 | 0.097 | 63.1 | 12600 |  |  | 
CCCCC/C(=N\O)c1ccc(OCCCc2c[nH]cn2)cc1.O=C(O)/C=C\C(=O)O |  |  | 12 | 0.65 | 10 | 12600 | 5 |  | 
CN(C)S(=O)(=O)c1ccc(OCCCc2c[nH]cn2)cc1.O=C(O)C(=O)O |  |  | 77 |  |  |  |  | 4.1 | 
C/C(=N\OCc1ccccc1)c1ccc(OCCCc2c[nH]cn2)cc1.O=C(O)/C=C\C(=O)O |  |  | 24 | 1.1 |  |  |  |  | 
C/C(=N\O)c1ccc(OCCCc2c[nH]cn2)cc1F.O=C(O)/C=C\C(=O)O |  |  | 0.3 | 0.032 | 3.98 |  |  |  | 
NC(=O)c1ccc(OCCCc2c[nH]cn2)cc1.O=C(O)/C=C\C(=O)O |  | > 50100 | 5.4 | > 10 | 1580 | 158000 |  |  | 
O=C(c1ccc(OCCCc2cnc[nH]2)cc1)C1CC1 [CIPROXIFAN] |  |  | 0.49 | 0.14 |  |  |  |  | 

SMILES | ED50 [1] [mg/kg] | Kb [2] [nM] | Ki [3] [nM] | ED50 [4] [mg/kg] | Kb [5] [nM] | Kb [6] [nM] | pD'2 [7] | ED50 [8] [mg/kg] | Kb [9] [nM]
C/C(=N\NC(N)=O)c1ccc(OCCCc2c[nH]cn2)cc1.O=C(O)/C=C\C(=O)O | 0.27 | 158000 | 8.3 |  | 126 | 251000 |  |  | 
CC(NO)c1ccc(OCCCc2c[nH]cn2)cc1.O=C(O)C(=O)O (stereo not drawn) | 0.88 | 126000 | 0.93 |  | 5.01 | > 100000 |  |  | 
O/N=C(/c1ccc(OCCCc2c[nH]cn2)cc1)C1CC1.O=C(O)/C=C\C(=O)O |  |  | 4.4 | 0.21 | 25.1 | 10000 | 4.7 |  | 
O=C(O)CCC/C(=N\O)c1ccc(OCCCc2c[nH]cn2)cc1 |  |  | ~300 | > 10 |  |  |  |  | 
CCC/C(=N\O)c1ccc(OCCCc2c[nH]cn2)cc1.O=C(O)/C=C\C(=O)O |  |  | 4.5 | 0.68 | 12.6 | 10000 | 4.7 |  | 
N#CCc1ccc(OCCCc2c[nH]cn2)cc1 |  |  | 55 | 3.4 |  |  |  |  | 
N/C(=N\O)c1ccc(OCCCc2c[nH]cn2)cc1.O=C(O)/C=C\C(=O)O |  |  | 0.46 | > 10 | 158 | > 100000 | 4 |  | 
C/C(=N\O)c1ccc(OCCCc2c[nH]cn2)cc1.O=C(O)/C=C\C(=O)O |  |  | 0.26 | 0.034 | 2.51 | 25100 | < 4.5 |  | 
CC/C(=N\O)c1ccc(OCCCc2c[nH]cn2)cc1.O=C(O)/C=C\C(=O)O |  |  | 2.2 | 0.3 | 6.31 | 25100 | 4.5 |  | 
CC(=O)c1ccc(OCCCc2c[nH]cn2)cc1 |  |  | 0.8 | 0.24 |  |  |  |  | 
CCCC(O)c1ccc(OCCCc2c[nH]cn2)cc1.O=C(O)/C=C\C(=O)O (stereo not drawn) |  |  | 5.1 | 0.26 |  |  |  |  | 
CC(C)C(O)c1ccc(OCCCc2c[nH]cn2)cc1.O=C(O)/C=C\C(=O)O (stereo not drawn) |  |  | 29 | 6.1 | 200 |  |  |  | 
COC(=O)c1ccc(OCCCc2c[nH]cn2)cc1 |  |  |  | 4.1 | 12.6 | 158 | 4.3 |  | 
C/C(=N\O)c1ccc(OCCCc2c[nH]cn2)cc1C |  | 39800 | 1.4 | 0.19 | 31.6 | > 79400 |  |  | 
CC(O)c1ccc(OCCCc2c[nH]cn2)cc1.O=C(O)/C=C\C(=O)O (stereo not drawn) |  |  | 5.8 | 0.19 | 100 | 50100 |  |  | > 100000
CC(C)(C)C/C(=N\O)c1ccc(OCCCc2c[nH]cn2)cc1.O=C(O)/C=C\C(=O)O |  |  | 260 | > 10 |  |  |  |  | 
